The values that follow come from ChEMBL document CHEMBL1944589, “Identification of novel SAR properties of the Jak2 small molecule inhibitor G6: significance of the para-hydroxyl orientation” (2012).

Active and inactive are the calls of the source. No cut-off for these calls is given here.

Experiment [1] relates to HEL. Description: Growth inhibition of human HEL cells expressing Jak2 V617F mutation at 0.03 to 30 uM after 72 hrs by trypan blue exclusion B assay. It is filed as functional, cell-based. The procedure, abridged: (§1)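 HEL cells were incubated with graded compound concentrations for 72 h. Viability was determined by trypan blue exclusion.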
In experiment [2] the test system is HEL. Briefly: Cell cycle arrest in human HEL cells assessed as decrease in cyclin A expression at 25 uM after 24 hrs by Western blot analysis. It is filed as functional, cell-based. The method in brief:
(§2)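 HEL cells were exposed to 25 μM of each compound for 24 h. Lysates were immunoblotted for cyclin A, cyclin B1 and CDK1, with β-actin as the loading control. Two independent experiments were run.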

For experiment [3], the system named is HEL. Description: Cell cycle arrest in human HEL cells assessed as effect on cyclin B1 expression at 25 uM after 24 hrs by Western blot analysis. It is filed as functional, cell-based. The method in brief: as §2
In experiment [4] the test system is HEL. Briefly: Cell cycle arrest in human HEL cells assessed as effect on CDK1 expression at 25 uM after 24 hrs by Western blot analysis. It is filed as functional, cell-based. The method in brief:
as §2

The subject of experiment [5] is HEL. Briefly: Induction of apoptosis in human HEL cells at 10 uM after 48 hrs by annexinV-propidium iodide staining-based flow cytometric analysis. It is filed as functional, cell-based. The method in brief:
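HEL cells were exposed to 10 μM of each compound for 48 h, then stained with Annexin V and propidium iodide and analyzed by flow cytometry. Early apoptosis was scored as Annexin V-positive, PI-negative. Data come from two independent experiments, each in triplicate.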

Experiment [6] has as its system HEL. Briefly: Induction of apoptosis in human HEL cells assessed as cleavage of PARP at 25 uM after 24 hrs by Western blot analysis. It is filed as functional, cell-based. The method in brief: (§3)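 HEL cells were exposed to 25 μM of each compound for 24 h. Cleavage of PARP, caspase-3, Bid and Bim was assessed by Western blot. Two experiments were run for each blot.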

Experiment [7] deals with Bone marrow cell. Description: Anticolonegic activity in mouse bone marrow cells expressing Jak2 V617F mutation assessed as decrease in number of erythroid burst forming units at 25 uM after 24 hrs and measured on day 6. It is filed as functional, cell-based. The procedure, abridged:
(§4)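 Bone marrow cells taken from 6-month-old Jak2-V617F transgenic mice were incubated ex vivo in medium containing 25 μM of each compound for 0, 12 or 24 h. Cells were then washed, plated in methylcellulose (semi-solid) medium and cultured for 6 further days. BFU-E and CFU-GM colonies were counted. Each condition was run in duplicate and compared with the 0 h condition.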

Experiment [8] has as its system Bone marrow cell. Briefly: Anticolonegic activity in mouse bone marrow cells expressing Jak2 V617F mutation assessed as decrease in number of granulocyte/macrophage colony forming units at 25 uM after 24 hrs and measured on day 6. It is filed as functional, cell-based. The procedure, abridged:
as §4

Experiment [9] addresses Tyrosine-protein kinase JAK2 (Homo sapiens) (UniProt O60674). Description: Jak2 autophosphorylation at 2.5 uM after 30 mins by Western blot analysis as % of control.
Experiment [10] has the same target. Briefly: Jak2-mediated GST-STAT1 phosphorylation at 2.5 uM after 30 mins by Western blot analysis as % of control.
Experiment [11] concerns HEL. Description: Growth inhibition of human HEL cells expressing Jak2 V617F mutation after 72 hrs by trypan blue exclusion B assay. It is filed as functional, cell-based. The procedure, abridged: as §1
For experiment [12], the system named is HEL. Description: Growth inhibition of human HEL cells expressing Jak2 V617F mutation at 0.03 to 30 uM by trypan blue exclusion B assay. It is filed as functional, cell-based. To be noted: TDE = time-dependent effect.
For experiment [13], the system named is HEL. Description: Growth inhibition of human HEL cells expressing Jak2 V617F mutation at 0.85 uM after 72 hrs by trypan blue exclusion B assay. It is filed as functional. To be noted: read-out: GI. The procedure, abridged:
as §1

The test system of experiment [14] is HEL. Description: Growth inhibition of human HEL cells expressing Jak2 V617F mutation at 0.03 to 30 uM at 24 to 72 hrs by trypan blue exclusion B assay. It is filed as functional, cell-based.
Experiment [15] deals with BaF3. Description: Growth inhibition of mouse BAF3 cells expressing Jak2 […] mutation after 72 hrs by MTS assay. It is filed as functional, cell-based. The method in brief:
(§5)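 Ba/F3 cells expressing EpoR and Jak2-V617F were incubated with graded compound concentrations for 72 h. Viability was read by MTS assay. Data come from two independent experiments, each in triplicate.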

In experiment [16] the test system is BaF3. Description: Growth inhibition of mouse BAF3 cells expressing Jak2 V617 mutation at 0.03 to 30 uM by MTS assay. It is filed as functional, cell-based. To be noted: TDE = time-dependent effect. The procedure, abridged: as §5
In experiment [17] the target is Tyrosine-protein kinase JAK2 (Homo sapiens) (UniProt O60674). Briefly: Inhibition of Jak2-mediated STAT5 phosphorylation at Try694 in human HEL cells at 25 uM after 24 hrs by Western blot analysis. It is filed as cell-based. The method in brief: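 HEL cells were exposed to 25 μM of each compound for 24 h. Lysates were immunoprecipitated for STAT5 and phospho-STAT5 was detected by Western blot. Densitometry expressed phospho-STAT5 as percent of total, normalized to the DMSO control; n = 4.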
Sequence of Tyrosine-protein kinase JAK2 (Homo sapiens) (O60674 whole entry): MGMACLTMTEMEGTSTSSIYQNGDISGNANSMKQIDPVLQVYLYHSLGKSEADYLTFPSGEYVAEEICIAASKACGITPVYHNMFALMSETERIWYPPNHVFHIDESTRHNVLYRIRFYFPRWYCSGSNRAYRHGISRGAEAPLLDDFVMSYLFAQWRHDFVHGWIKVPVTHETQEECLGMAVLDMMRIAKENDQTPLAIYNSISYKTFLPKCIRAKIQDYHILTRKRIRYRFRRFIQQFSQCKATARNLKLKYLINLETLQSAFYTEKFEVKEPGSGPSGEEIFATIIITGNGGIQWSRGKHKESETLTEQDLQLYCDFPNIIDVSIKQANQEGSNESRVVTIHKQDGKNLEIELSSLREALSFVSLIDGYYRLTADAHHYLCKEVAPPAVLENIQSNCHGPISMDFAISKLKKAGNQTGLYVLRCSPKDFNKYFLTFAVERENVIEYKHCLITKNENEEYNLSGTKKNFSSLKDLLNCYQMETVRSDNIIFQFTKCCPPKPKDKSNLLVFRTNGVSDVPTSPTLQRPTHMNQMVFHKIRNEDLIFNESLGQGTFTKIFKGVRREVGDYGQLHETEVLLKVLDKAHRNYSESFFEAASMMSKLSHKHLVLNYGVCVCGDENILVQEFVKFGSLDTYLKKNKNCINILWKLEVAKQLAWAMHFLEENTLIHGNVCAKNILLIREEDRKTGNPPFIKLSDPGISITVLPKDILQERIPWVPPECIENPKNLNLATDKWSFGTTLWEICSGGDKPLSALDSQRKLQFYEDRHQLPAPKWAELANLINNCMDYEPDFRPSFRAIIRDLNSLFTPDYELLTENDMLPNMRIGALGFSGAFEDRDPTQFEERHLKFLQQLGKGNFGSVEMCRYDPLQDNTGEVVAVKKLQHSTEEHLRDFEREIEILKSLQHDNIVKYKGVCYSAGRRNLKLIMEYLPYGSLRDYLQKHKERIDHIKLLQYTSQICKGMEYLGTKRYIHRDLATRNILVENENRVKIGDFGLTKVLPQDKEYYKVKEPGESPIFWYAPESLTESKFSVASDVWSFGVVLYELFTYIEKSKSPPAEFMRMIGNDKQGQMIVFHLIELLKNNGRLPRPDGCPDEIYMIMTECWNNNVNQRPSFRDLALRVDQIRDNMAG

Experiment [18] deals with HEL. Description: Cell cycle arrest in human HEL cells assessed as decrease in cell population at G1 phase at 10 uM after 24 hrs by flow cytometric analysis. It is filed as functional, cell-based. The procedure, abridged: (§6)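 HEL cells were exposed to 10 μM of each compound for 24 h. DNA content was then analyzed by flow cytometry. Data come from two experiments, each measured in triplicate.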

Experiment [19] relates to HEL. Briefly: Cell cycle arrest in human HEL cells assessed as increase in cell population at G2 phase at 10 uM after 24 hrs by flow cytometric analysis. It is filed as functional, cell-based. The procedure, abridged: as §6
In experiment [20] the test system is HEL. Description: Cell cycle arrest in human HEL cells assessed as accumulation at G2/M phase at 10 uM after 24 hrs by flow cytometric analysis. It is filed as functional, cell-based. The method in brief: as §6
Experiment [21] concerns HEL. Description: Induction of apoptosis in human HEL cells assessed as cleavage of caspase-3 at 25 uM after 24 hrs by Western blot analysis. It is filed as functional, cell-based. The procedure, abridged:
as §3

The test system of experiment [22] is HEL. Briefly: Induction of apoptosis in human HEL cells assessed as cleavage of Bim at 25 uM after 24 hrs by Western blot analysis. It is filed as functional, cell-based. The procedure, abridged:
as §3

Experiment [23] has as its system HEL. Description: Induction of apoptosis in human HEL cells assessed as cleavage of Bid at 25 uM after 24 hrs by Western blot analysis. It is filed as functional, cell-based. The procedure, abridged: as §3
Experiment [24] has as its system Bone marrow cell. Briefly: Anticolonegic activity in mouse bone marrow cells expressing Jak2 V617F mutation assessed as decrease in number of erythroid burst forming units at 25 uM after 12 hrs and measured on day 6. It is filed as functional, cell-based. The procedure, abridged: as §4
Experiment [25] has as its system Bone marrow cell. Description: Anticolonegic activity in mouse bone marrow cells expressing Jak2 V617F mutation assessed as decrease in number of granulocyte/macrophage colony forming units at 25 uM after 12 hrs and measured on day 6. It is filed as functional, cell-based. The procedure, abridged: as §4
For experiment [26], the system named is BaF3. Briefly: Growth inhibition of mouse BAF3 cells expressing Jak2 V617 mutation at 30 uM after 72 hrs by MTS assay. It is filed as functional, cell-based. The method in brief:
as §5

Turning to `C/C(=C(/C)c1ccc(O)c(CN(C)C)c1)c1ccc(O)c(CN(C)C)c1`, in the experiment on HEL [1], the “growth inhibition (GI)” value was “Active”. Further, the outcome in the experiment on HEL [2], with HEL [3] and in the experiment on HEL [4] was inactive. Further, the result in the experiment with HEL [5], in the experiment on HEL [6], in the experiment with Bone marrow cell [7] and with Bone marrow cell [8] was Active. The residual activity in [9] and in [10] was 89.1% throughout.

Regarding `CN(C)Cc1cc(/C=C/c2ccc(O)c(CN(C)C)c2)ccc1O`, the “growth inhibition (GI)” value is “Dose-dependent effect” in the experiment with HEL [11], “tde” in the experiment on HEL [12], “Dose-dependent effect” in the experiment with BaF3 [15] and “tde” in the experiment with BaF3 [16]. Moreover, the inhibition of growth at 0.85 µM in the experiment on HEL [13] stood at 50%. Moreover, the “growth inhibition (GI)” value with HEL [14] is “Active”. For the same compound, in [17], the inhibition result was “Active”. Further, the outcome in the experiment on HEL [18], with HEL [19], with HEL [20], in the experiment on HEL [2], in the experiment with HEL [5] and in the experiment with HEL [6] was Active. The result in the experiment with HEL [21], in the experiment on HEL [22], in the experiment on HEL [23], in the experiment with Bone marrow cell [7], with Bone marrow cell [8] and with Bone marrow cell [24] was Active. The outcome in the experiment on Bone marrow cell [25] was Active. Besides, the outcome in the experiment on HEL [3] and with HEL [4] was inactive. Moreover, the residual activity in experiment [9] is 44.2%; in experiment [10], 71.5%.

Take `CN(C)Cc1ccc(/C=C/c2ccc(CN(C)C)c(O)c2)cc1O`: the “growth inhibition (GI)” value with HEL [1] and in the experiment on BaF3 [26] was “Active” each time. The outcome in the experiment on HEL [2], in the experiment on HEL [3], in the experiment with HEL [4], in the experiment with HEL [5] and in the experiment on HEL [6] was inactive. For the same compound, the result in the experiment on Bone marrow cell [8] was Active. The residual activity turned out to be 94.4% in experiment [9] and 93.3% in experiment [10].

In the case of `C/C(=C(/C)c1ccc(CN(C)C)c(O)c1)c1ccc(CN(C)C)c(O)c1`, the “growth inhibition (GI)” value with HEL [1] is “Active”. For the same compound, the outcome with HEL [18], in the experiment on HEL [19], in the experiment with HEL [20], in the experiment on HEL [2], in the experiment with HEL [5] and in the experiment on HEL [6] was Active. In addition, the result in the experiment on HEL [21], in the experiment on Bone marrow cell [7], in the experiment with Bone marrow cell [8], in the experiment with Bone marrow cell [24] and with Bone marrow cell [25] was Active. The outcome in the experiment on HEL [3] and with HEL [4] was inactive. The residual activity was determined as 98.4% in experiment [9] and 104% in experiment [10].
